Experimental data taken from ChEMBL document CHEMBL4145497, “Discovery of 2-aminothiazolyl berberine derivatives as effectively antibacterial agents toward clinically drug-resistant Gram-negative Acinetobacter baumanii” (Eur J Med Chem, 2018).
Converted amounts (≈) assume the structure as drawn.

What was measured:
Staphylococcus aureus [1] = assay: Antibacterial activity against Staphylococcus aureus ATCC 25923 after 18 to 24 hrs by CLSI two fold serial dilution method; format: functional
Staphylococcus aureus [2] = assay: Antibacterial activity against methicillin-resistant Staphylococcus aureus N315 after 18 to 24 hrs by CLSI two fold serial dilution method; format: functional
Bacillus subtilis = assay: Antibacterial activity against Bacillus subtilis ATCC 21216 after 18 to 24 hrs by CLSI two fold serial dilution method; format: functional
Micrococcus luteus = assay: Antibacterial activity against Micrococcus luteus ATCC 4698 after 18 to 24 hrs by CLSI two fold serial dilution method; format: functional
Enterococcus faecalis = assay: Antibacterial activity against drug-resistant Enterococcus faecalis after 18 to 24 hrs by CLSI two fold serial dilution method; format: functional
Escherichia coli [3] = assay: Antibacterial activity against Escherichia coli DH52 after 18 to 24 hrs by CLSI two fold serial dilution method; format: functional
Escherichia coli [4] = assay: Antibacterial activity against drug-resistant Escherichia coli after 18 to 24 hrs by CLSI two fold serial dilution method; format: functional
Pseudomonas aeruginosa [5] = assay: Antibacterial activity against Pseudomonas aeruginosa ATCC 27853 after 18 to 24 hrs by CLSI two fold serial dilution method; format: functional
Pseudomonas aeruginosa [6] = assay: Antibacterial activity against drug-resistant Pseudomonas aeruginosa after 18 to 24 hrs by CLSI two fold serial dilution method; format: functional
Klebsiella pneumoniae = assay: Antibacterial activity against drug-resistant Klebsiella pneumoniae after 18 to 24 hrs by CLSI two fold serial dilution method; format: functional
Acinetobacter baumannii = assay: Antibacterial activity against drug-resistant Acinetobacter baumannii after 18 to 24 hrs by CLSI two fold serial dilution method; format: functional
Candida albicans [7] = assay: Antifungal activity against Candida albicans ATCC 76615 by CLSI two fold serial dilution method; format: functional
Cyberlindnera jadinii = assay: Antifungal activity against Candida utilis ATCC 9950 by CLSI two fold serial dilution method; format: functional; settings: Williopsis jadinii
Pichia norvegensis = assay: Antifungal activity against Candida mycoderma ATCC 96918 by CLSI two fold serial dilution method; format: functional
Aspergillus flavus = assay: Antifungal activity against Aspergillus flavus ATCC 204304 by CLSI two fold serial dilution method; format: functional
Saccharomyces cerevisiae = assay: Antifungal activity against Saccharomyces cerevisiae ATCC 9763 by CLSI two fold serial dilution method; format: functional
Candida parapsilosis = assay: Antifungal activity against Candida parapsilosis ATCC 22019 by CLSI two fold serial dilution method; format: functional; settings: Lodderomyces parapsilosis
Candida albicans [8] = assay: Antifungal activity against drug-resistant Candida albicans by CLSI two fold serial dilution method; format: functional
Candida tropicalis = assay: Antifungal activity against drug-resistant Candida tropicalis by CLSI two fold serial dilution method; format: functional
Aspergillus fumigatus = assay: Antifungal activity against drug-resistant Aspergillus fumigatus by CLSI two fold serial dilution method; format: functional
Escherichia coli [9] = assay: Potency index, ratio of norfloxacin MIC to compound MIC for antibacterial activity against Escherichia coli DH52; format: functional
[10] = Aqueous solubility of the compound in phosphate buffer at pH 7.4 after 3 hrs by UV detection assay; format: physicochemical
In short: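 Water solubility measured at physiological pH, with berberine as the control.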

Row | SMILES | MIC (Staphylococcus aureus [1]) [µM] | MIC (Staphylococcus aureus [2]) [µM] | MIC (Bacillus subtilis) [µM] | MIC (Micrococcus luteus) [µM] | MIC (Enterococcus faecalis) [µM] | MIC (Escherichia coli [3]) [µM] | MIC (Escherichia coli [4]) [µM] | MIC (Pseudomonas aeruginosa [5]) [µM] | MIC (Pseudomonas aeruginosa [6]) [µM] | MIC (Klebsiella pneumoniae) [µM] | MIC (Acinetobacter baumannii) [µM] | MIC (Candida albicans [7]) [µM] | MIC (Cyberlindnera jadinii) [µM] | MIC (Pichia norvegensis) [µM] | MIC (Aspergillus flavus) [µM] | MIC (Saccharomyces cerevisiae) [µM] | MIC (Candida parapsilosis) [µM] | MIC (Candida albicans [8]) [µM] | MIC (Candida tropicalis) [µM] | MIC (Aspergillus fumigatus) [µM] | other results
1 | COc1cc(/C=N/NC(N)=S)c2c(c1OCc1ccccc1F)CN1CCc3cc4c(cc3C1C2)OCO4 (centres undefined) | 30 (≈ 16 µg/mL) | 30 (≈ 16 µg/mL) | 240 (≈ 128 µg/mL) | 240 (≈ 128 µg/mL) | 240 (≈ 128 µg/mL) | 240 (≈ 128 µg/mL) | 240 (≈ 128 µg/mL) | 480 (≈ 257 µg/mL) | 480 (≈ 257 µg/mL) | 480 (≈ 257 µg/mL) | 4 (≈ 2.14 µg/mL) | 480 (≈ 257 µg/mL) | 480 (≈ 257 µg/mL) | 240 (≈ 128 µg/mL) | 480 (≈ 257 µg/mL) | 960 (≈ 513 µg/mL) | 240 (≈ 128 µg/mL) | 480 (≈ 257 µg/mL) | 120 (≈ 64.2 µg/mL) | 4 (≈ 2.14 µg/mL) | 
2 | COc1cc(/C=N/NC(N)=S)c2c(c1OCc1ccc(Cl)c(Cl)c1)CN1CCc3cc4c(cc3C1C2)OCO4 (centres undefined) | 220 (≈ 129 µg/mL) | 220 (≈ 129 µg/mL) | 220 (≈ 129 µg/mL) | 440 (≈ 258 µg/mL) | 440 (≈ 258 µg/mL) | 110 (≈ 64.4 µg/mL) | 110 (≈ 64.4 µg/mL) | 220 (≈ 129 µg/mL) | 220 (≈ 129 µg/mL) | 220 (≈ 129 µg/mL) | 30 (≈ 17.6 µg/mL) | 440 (≈ 258 µg/mL) | 220 (≈ 129 µg/mL) | 440 (≈ 258 µg/mL) | 440 (≈ 258 µg/mL) | 220 (≈ 129 µg/mL) | 220 (≈ 129 µg/mL) | 440 (≈ 258 µg/mL) | 110 (≈ 64.4 µg/mL) | 3 (≈ 1.76 µg/mL) | 
3 | CCCCCCOc1c(OC)cc(/C=N/NC(N)=S)c2c1CN1CCc3cc4c(cc3C1C2)OCO4 (centres undefined) | 130 (≈ 66.4 µg/mL) | 130 (≈ 66.4 µg/mL) | 130 (≈ 66.4 µg/mL) | 250 (≈ 128 µg/mL) | 30 (≈ 15.3 µg/mL) | 30 (≈ 15.3 µg/mL) | 30 (≈ 15.3 µg/mL) | 60 (≈ 30.6 µg/mL) | 60 (≈ 30.6 µg/mL) | 130 (≈ 66.4 µg/mL) | 60 (≈ 30.6 µg/mL) | 60 (≈ 30.6 µg/mL) | 250 (≈ 128 µg/mL) | 250 (≈ 128 µg/mL) | 250 (≈ 128 µg/mL) | 500 (≈ 255 µg/mL) | 60 (≈ 30.6 µg/mL) | 60 (≈ 30.6 µg/mL) | 60 (≈ 30.6 µg/mL) | 130 (≈ 66.4 µg/mL) | Ratio (Escherichia coli [9]): 53
4 | CCCCCCCCCCOc1c(OC)cc(/C=N/NC(N)=S)c2c1CN1CCc3cc4c(cc3C1C2)OCO4 (centres undefined) | 30 (≈ 17 µg/mL) | 30 (≈ 17 µg/mL) | 230 (≈ 130 µg/mL) | 230 (≈ 130 µg/mL) | 30 (≈ 17 µg/mL) | 30 (≈ 17 µg/mL) | 30 (≈ 17 µg/mL) | 230 (≈ 130 µg/mL) | 230 (≈ 130 µg/mL) | 230 (≈ 130 µg/mL) | 10 (≈ 5.67 µg/mL) | 60 (≈ 34 µg/mL) | 450 (≈ 255 µg/mL) | 230 (≈ 130 µg/mL) | 450 (≈ 255 µg/mL) | 230 (≈ 130 µg/mL) | 110 (≈ 62.3 µg/mL) | 60 (≈ 34 µg/mL) | 30 (≈ 17 µg/mL) | 7 (≈ 3.97 µg/mL) | Ratio (Escherichia coli [9]): 53
5 | COc1cc(/C=N/Nc2nccs2)c2c(c1OCc1ccccc1F)CN1CCc3cc4c(cc3C1C2)OCO4 (centres undefined) | 60 (≈ 33.5 µg/mL) |  | 460 (≈ 257 µg/mL) | 230 (≈ 128 µg/mL) |  | 230 (≈ 128 µg/mL) |  | 460 (≈ 257 µg/mL) |  |  |  | 230 (≈ 128 µg/mL) | 460 (≈ 257 µg/mL) | 460 (≈ 257 µg/mL) | 920 (≈ 514 µg/mL) | 920 (≈ 514 µg/mL) | 230 (≈ 128 µg/mL) |  |  |  | solubility at 3 h [10]: 374 to 3190 µg/mL (≈ 0.669 to 5.71 mM)
